Experiments:
MS2 coat protein [1] = assay: apparent Kd, MS2 coat protein; higher = weaker binding; RNA-MaP array; theophylline 2 mM where present
Outline: (§1)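 The apparent Kd is reported as the median of filtered per-cluster binding-curve fits. To get these curves, designs transcribed by stalled E. coli RNA polymerase on Illumina sequencing-chip clusters were titrated with SNAP-549-labelled MS2 coat protein from 0.7 or 1.5 nM, doubling to 3 µM. Titrations were run without and then with constant ligand in 100 mM Tris-HCl pH 7.5, 80 mM KCl, 4 mM MgCl2, BSA, DTT, yeast tRNA and Tween-20, and green signal was normalised to red-channel RNA signal and control-cluster median Fmax.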

MS2 coat protein [2] = assay: apparent Kd, MS2 coat protein; higher = weaker binding; RNA-MaP array; tryptophan 2.4 mM where present
Outline: as §1

[3] = designed as: ON switch for theophylline, no ligand
[4] = ligand present: theophylline, designed as: ON switch for theophylline
[5] = designed as: OFF switch for theophylline, no ligand
[6] = ligand present: theophylline, designed as: OFF switch for theophylline
[7] = designed as: ON switch for tryptophan, no ligand
[8] = ligand present: tryptophan, designed as: ON switch for tryptophan
[9] = designed as: OFF switch for tryptophan, no ligand
[10] = ligand present: tryptophan, designed as: OFF switch for tryptophan

Sequence: AAUAACAUGAGGAUCACCCAUGUAAAAGAUACCAGAUGCAUGAUGAUCCCUUGGCAGCUUAAAACGCGAUUGAUUACAAUCGCGA
- apparent Kd (MS2 coat protein [1]; [3]): 33.3 nM
- apparent Kd (MS2 coat protein [1]; [4]): 107 nM

Sequence: ACAUGAGGAUCACCCAUGUCACGGCACGAUACCAGCUGAUGCGGUGGCCCUUGGCAGCGUGACGUUUGGUCCCGCGGAUGACACG
- apparent Kd (MS2 coat protein [1]; [3]): 200 nM
- apparent Kd (MS2 coat protein [1]; [4]): 117 nM

Sequence: AAAUAAAUAACUGAUACCAGUGUACUGACAUGAGGAUCACCCAUGUUGGGUUUUGUUGUACACCCUUGGCAGCAGAAAUAUAAAA
- apparent Kd (MS2 coat protein [1]; [5]): 35.3 nM
- apparent Kd (MS2 coat protein [1]; [6]): 73 nM

Sequence: AAUAUAUAGACGGCCGCCACUGGAACCAAUACAUGAGGAUCACCCAUGUGAAAAGGAUAGGUUCACAGGACCGGGUCUUCAUGUA
- apparent Kd (MS2 coat protein [2]; [7]): 25.7 nM
- apparent Kd (MS2 coat protein [2]; [8]): 9.99 nM

Sequence: CACGCACGAUCGGCCGCCACUCAUGUAGCUUACAUGAGGAUCACCCAUGUAUUUUCUUUCUUAUAGAGGACCGGGAUCGUGCGUG
- apparent Kd (MS2 coat protein [2]; [7]): 17.6 nM
- apparent Kd (MS2 coat protein [2]; [8]): 15.3 nM

Sequence: AGUUUGGACUCGGCCGCCACUCGUGAUGCUUUGGCACAUGAGGAUCACCCAUGUGGUCGGCCUUAGAGGACCGGGAGUACCAGCC
- apparent Kd (MS2 coat protein [2]; [7]): 405 nM
- apparent Kd (MS2 coat protein [2]; [8]): 43 nM

Sequence: AAUUAUCAGUCGGCCGCCACUGACACAUGAGGAUCACCCAUGUAACUUGGGUUAAAUUUAAUAAACAGGACCGGGACAAAGGCUA
- apparent Kd (MS2 coat protein [2]; [9]): 186 nM
- apparent Kd (MS2 coat protein [2]; [10]): 184 nM

Sequence: GUACAUGAGGAUCACCCAUGUGGUAGGGAUACCAGCCAGAAGAAAGGCCCUUGGCAGCUUGUAUUUAGUGUGGGUUUGUUUGUUC
- apparent Kd (MS2 coat protein [1]; [5]): 23.4 nM
- apparent Kd (MS2 coat protein [1]; [6]): 54.9 nM

Sequence: ACAUGAGGAUCACCCAUGUAGUGGCACGAUACCAGCUGAUCCCGUGGCCCUUGGCAGCGUCCGGUGUGGUGCGCCGGGUUGGAGC
- apparent Kd (MS2 coat protein [1]; [3]): 49.1 nM
- apparent Kd (MS2 coat protein [1]; [4]): 61.7 nM

Sequence: GUAUGGAAACAUACUAGGGUAUCAUGAGAUACCAGUACAGAAAUGUACCCUUGGCAGCUCAAGCAUACAUGAGGAUCACCCAUGU
- apparent Kd (MS2 coat protein [1]; [5]): 16.4 nM
- apparent Kd (MS2 coat protein [1]; [6]): 27.1 nM

Sequence: AACAUGAGGAUCACCCAUGUGUCCUCGAAACGAGGACCGGUACGGCCGCCACUCGAAAUAAGCUGUUGACGAAAAGUCAGCAGCA
- apparent Kd (MS2 coat protein [2]; [9]): 281 nM
- apparent Kd (MS2 coat protein [2]; [10]): 501 nM

Sequence: UAUAUAUAUAUGGAUACCAGCAGAGAAAACGUUUAUCCUAACAUGAGGAUCACCCAUGUAUGCCCUUGGCAGCUGUGUAUAUAUA
- apparent Kd (MS2 coat protein [1]; [5]): 22.2 nM
- apparent Kd (MS2 coat protein [1]; [6]): 26.8 nM

Sequence: GCGUGGUCUGCGGCCGCCACUCAAGGAGCUACAUAGCUCCUAGACAUGAGGAUCACCCAUGUCGCGAGGACCGGGUAGAUUCUCC
- apparent Kd (MS2 coat protein [2]; [7]): 96 nM
- apparent Kd (MS2 coat protein [2]; [8]): 30.8 nM

Sequence: UUAUAAGUACCGGUCCUCAGAUCCUCAUGACGAGGACCGGUACGGCCGCCACUCGAAACAUGAGGAUCACCCAUGUAAUAAUAUU
- apparent Kd (MS2 coat protein [2]; [9]): 22.1 nM
- apparent Kd (MS2 coat protein [2]; [10]): 20 nM

Sequence: GUUGUAUACUCGGCCGCCACUGAGAGAGUCAUGUAAACAUGAGGAUCACCCAUGUAAUAUAUAUACAGGACCGGGAGUAUGGUAA
- apparent Kd (MS2 coat protein [2]; [9]): 15 nM
- apparent Kd (MS2 coat protein [2]; [10]): 12.9 nM

Sequence: UAAUCAGUGCCGGUUCUCGGAUCCUCAUGUCGAGGACCGGUACGGCCGCCACUCGGAACAUGAGGAUCACCCAUGUAAUAAUAAU
- apparent Kd (MS2 coat protein [2]; [9]): 97.3 nM
- apparent Kd (MS2 coat protein [2]; [10]): 92.7 nM

Sequence: UCGUGUAUAUCGGAUACCAGUGAAAACGAUACAUGAGGAUCACCCAUGUGAGUUGAUGUACACCCUUGGCAGCUGUAUAUAUCUA
- apparent Kd (MS2 coat protein [1]; [3]): 19.3 nM

Sequence: AGCGAUAUGCAUGAUACCAGCUACAUGAGGAUCACCCAUGUGCGUCAGAAAUGACUGUGUAGCCCUUGGCAGCAUAGAGCAUGUA
- apparent Kd (MS2 coat protein [1]; [5]): 37.4 nM
- apparent Kd (MS2 coat protein [1]; [6]): 73.6 nM

Sequence: AACGCGGUGAUGGUAGCCGGACGCUAGGUACGAGGACCGGUACGGCCGCCACUCGGAGUCCUACGACAUGAGGAUCACCCAUGUA
- apparent Kd (MS2 coat protein [2]; [7]): 127 nM
- apparent Kd (MS2 coat protein [2]; [8]): 67.5 nM

Sequence: UCGUGUGUUUCGGAUACCAGUGUGGUCGAUACAUGAGGAUCACCCAUGUUAGAGGAGGUACACCCUUGGCAGCCGGCUGUUGCGG
- apparent Kd (MS2 coat protein [1]; [3]): 108 nM
- apparent Kd (MS2 coat protein [1]; [4]): 51.1 nM

Sequence: ACUAGUUGUGCAGAUACCAGACAUGAGGAUCACCCAUGUUUGGGAUCUUCGGAUCUUCCUGUCCCUUGGCAGCUGUACAUCUAGA
- apparent Kd (MS2 coat protein [1]; [5]): 85 nM
- apparent Kd (MS2 coat protein [1]; [6]): 22.5 nM

Sequence: AUGUCGUUGAAUAUAGCGGCUUGGUGUGAUACCAGAAUGAUCUAAUUCCCUUGGCAGCAUUACAUGAGGAUCACCCAUGUUUAGG
- apparent Kd (MS2 coat protein [1]; [3]): 25.2 nM
- apparent Kd (MS2 coat protein [1]; [4]): 29.2 nM

Sequence: CCUCAAUAGACGGCCGCCACUGAGACAUGAGGAUACAUGAGGAUCACCCAUGUGGGUGUGUCACGCAGGACCGGGUCAAGACCCG
- apparent Kd (MS2 coat protein [2]; [7]): 523 nM
- apparent Kd (MS2 coat protein [2]; [8]): 514 nM

Sequence: AACAUGAGGAUCACCCAUGUGUCCUCGAAACGAGGACCGGUACGGCCGCCACUCGAAGCAUGUUGACGAAAAGUCAGCAUGCAAA
- apparent Kd (MS2 coat protein [2]; [9]): 318 nM
- apparent Kd (MS2 coat protein [2]; [10]): 1060 nM

Sequence: CGAACAAAACUAAAUAAACAACUGGGUGAUACCAGUACAUGUGCGUACCCUUGGCAGCAUCCGGCCACAUGAGGAUCACCCAUGU
- apparent Kd (MS2 coat protein [1]; [3]): 64.7 nM
- apparent Kd (MS2 coat protein [1]; [4]): 119 nM

Sequence: CAUACUUUAGUAUGUUAUGUGGACAGUGAUACCAGAUACGAAAGUAUCCCUUGGCAGCACAACAUGAGGAUCACCCAUGUAUUUU
- apparent Kd (MS2 coat protein [1]; [3]): 23 nM
- apparent Kd (MS2 coat protein [1]; [4]): 13.6 nM

Source: the EternaBench riboswitch data
